Measured values taken from ChEMBL document CHEMBL1811915, “Discovery of new chromone containing sulfonamides as potent inhibitors of bovine cytosolic carbonic anhydrase” (Bioorg Med Chem, 2011).

Key:
[1] = Inhibition of bovine carbonic anhydrase assessed as formation of p-nitrophenol from p-nitrophenyl acetate substrate after 30 mins by spectrophotometric method; set-up: species or system Bos taurus
Summary of the method: (§1)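 Bovine cytosolic CA (CA-I plus CA-II mix, 98.9% pure), 0.35 U/well, in 50 mM Tris–sulfate pH 7.6 with 0.1 mM ZnCl₂. Compound in DMSO is pre-incubated with enzyme for 10 min at 25 °C and pre-read at 348 nm. p-Nitrophenyl acetate is added to 0.6 mM final, then read at 348 nm after 30 min at 25 °C. Percent inhibition is relative to DMSO control; mean of three independent experiments ± sem.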

[2] = species: Bos taurus; experiment: Inhibition of bovine carbonic anhydrase assessed as formation of p-nitrophenol from p-nitrophenyl acetate substrate at 0.5 mM after 30 mins by spectrophotometric method; summary of the method: as §1

| SMILES | IC50 [1] | inhibition [2] | Ki [1] |
| --- | --- | --- | --- |
| CCOC1Oc2ccccc2C(=O)/C1=C\Nc1cccc(S(N)(=O)=O)c1 (centres undefined) | 17.72 µmol | 67.6% |  |
| CCOC1Oc2ccc(Br)cc2C(=O)/C1=C\Nc1cccc(S(N)(=O)=O)c1 (centres undefined) | 18.27 µmol | 68.8% |  |
| CCOC1Oc2ccccc2C(=O)/C1=C\Nc1ccc(S(N)(=O)=O)cc1 (centres undefined) | 19.21 µmol | 64% |  |
| CCOC1Oc2ccc(CC)cc2C(=O)/C1=C\Nc1cccc(S(N)(=O)=O)c1 (centres undefined) | 11.71 µmol | 65.3% |  |
| CCOC1Oc2ccc(CC)cc2C(=O)/C1=C\Nc1ccc(S(N)(=O)=O)cc1 (centres undefined) | 16.63 µmol | 69.7% |  |
| CCOC1Oc2c(Br)cc(Br)cc2C(=O)/C1=C\Nc1cccc(S(N)(=O)=O)c1 (centres undefined) | 29.12 µmol | 61.2% |  |
| CCOC1Oc2ccc(F)cc2C(=O)/C1=C\Nc1cccc(S(N)(=O)=O)c1 (centres undefined) | 11.37 µmol | 66.8% |  |
| CCOC1Oc2c(Br)cc(Br)cc2C(=O)/C1=C\Nc1ccc(S(N)(=O)=O)cc1 (centres undefined) | 21.12 µmol | 67.3% |  |
| CCOC1Oc2ccc(F)cc2C(=O)/C1=C\Nc1ccc(S(N)(=O)=O)cc1 (centres undefined) | 4.31 µmol | 71.2% |  |
| CCOC1Oc2ccc(Br)cc2C(=O)/C1=C\Nc1ccc(S(N)(=O)=O)cc1 (centres undefined) | 16.12 µmol | 65.2% |  |
| NS(=O)(=O)C(F)(F)F [TRIFLUOROMETHANESULFONAMIDE] |  |  | 0.002 µM |
| CC(=O)Nc1nnc(S(N)(=O)=O)s1 [ACETAZOLAMIDE] | 1.13 µmol | 91.3% |  |
| CS(N)(=O)=O [METHANESULFONAMIDE] |  |  | 100 µM |
